HePTP inhibitor: inhibitors of human HePTP phosphatase, primary screen, biochemical, absorbance, leukemia target; AID 521, 2006; 110,000 tested, 0.64% active; recombinant HePTP phosphatase activity, OD absorbance; Tyrosine-protein phosphatase non-receptor type 7 (Homo sapiens), P35236; inhibition, % at 20 µM; in the data active = inhibition above about 50%;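 note: plate controls were vehicle for no effect and reference inhibitor for full effect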
Target sequence (P35236 whole entry, looked up): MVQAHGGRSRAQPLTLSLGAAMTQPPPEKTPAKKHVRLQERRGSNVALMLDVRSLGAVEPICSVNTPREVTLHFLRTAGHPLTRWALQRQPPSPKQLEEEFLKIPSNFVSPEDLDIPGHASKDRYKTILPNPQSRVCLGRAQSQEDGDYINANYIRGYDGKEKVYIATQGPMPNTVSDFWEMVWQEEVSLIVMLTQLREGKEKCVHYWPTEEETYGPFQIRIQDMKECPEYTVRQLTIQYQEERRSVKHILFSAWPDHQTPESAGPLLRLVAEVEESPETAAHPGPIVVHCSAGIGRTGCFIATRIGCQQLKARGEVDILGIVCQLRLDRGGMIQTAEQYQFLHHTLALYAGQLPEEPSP
PostGolgi ctrl: growth inhibition of yeast control strain, primary screen, counter-screen for post-Golgi transport modulator project | efflux-deficient yeast background strain, growth absorbance A615, 16 h | inhibition, % at 10 µM | 98,000 tested, 5% active
PostGolgi yeast: phenotypic screen on post-Golgi transport, primary screen. post-Golgi transport phenotypic cell assay. inhibition, % at 10 µM. 98,000 tested, 0.9% active. AID 739, 2007;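 note: yeast cells grown in 1536-well plates; yeast grown about 18 h at 30C before absorbance read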
tolC growth inh: growth inhibitors of E. coli tolC mutant, primary screen, strain BW25113 ΔtolC::kan, 384-well. OD615. 65,000 tested, 2.2% active. growth inhibition, % at 10 µM (by protocol);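 active = growth inhibition at or above a cutoff equal to the mean over every tested compound plus 3 SD, cut at about 60% in these data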;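 note: growth measured after 20 h incubation at 37 °C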
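Test system: E. coli BW25113 ΔtolC::kan bacteria | Medium: Kanamycin-containing LB broth (50 µg/mL) | Dosing: One dose of 10 µM final | Times: 20 h incubation with compound, 37 °C | Detection: Optical density read at 615 nm | Read-out basis: Percent growth inhibition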
Ecoli WT expand: growth inhibitors of wild-type E. coli, primary screen, strain BW25113, expanded library, OD600. growth inhibition, % at 100 µM. 98,000 tested, 0.15% active. OD600 absorbance. AID 710, 2007;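 active = growth inhibition above about 50% at one test dose, limit read from the data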;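 note: growth measured after 20 h incubation at 37 °C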
PLAP activator: PLAP enzyme activators, biochemical, luminescence, HTS | Alkaline phosphatase, placental type (Homo sapiens), P05187 | purified PLAP enzyme, luminescent substrate read-out; stronger effect = higher value | activation fold at 20 µM | 96,000 tested, 1.2% active; in the data active = activation fold above about 2
* hit, by the source's call. Shown are actives, neighbours in structure and some others; about 5.4% of the full set was active somewhere. Cut-off read from the data, not from the text of the source, unless noted: active = inhibition above about 30%; inactive = the rest.

COc1ccc(N2C(=O)CSC2c2ccc3c(c2)OCO3)c(OC)c1 (stereo not given) was read as HePTP inhibitor 3, PostGolgi ctrl 31*, PostGolgi yeast 5, tolC growth inh 3, Ecoli WT expand 6 and PLAP activator 1.1.
CC(C(=O)O)N1C(=O)/C(=C/C=C/c2ccco2)SC1=S (stereo not given) was read as PostGolgi ctrl -5, PostGolgi yeast 11, Ecoli WT expand -1 and PLAP activator 1.
COc1ccc(-c2c(C#N)c(N)nc3c2CCc2ccccc2-3)cc1OC was read as PostGolgi ctrl 44*, PostGolgi yeast -1, Ecoli WT expand -13 and PLAP activator 1.5.
Cc1cc(=O)oc2c(CN3CCCCC3)c(O)c(Cl)cc12 was read as HePTP inhibitor -3, PostGolgi ctrl -3, PostGolgi yeast 38*, tolC growth inh 1, Ecoli WT expand -6 and PLAP activator 1.3.
`Cc1ccc(-c2nc3ncccc3o2)cc1NC(=O)c1cccc(Cl)c1Cl` gave HePTP inhibitor -17.
`Cc1cc2cc(CCNC(=O)c3ccc(Br)o3)c(=O)[nH]c2cc1C` gave HePTP inhibitor 9, PostGolgi ctrl 102*, PostGolgi yeast 4, tolC growth inh 50, Ecoli WT expand 20 and PLAP activator 1.2.
`O=C1N/C(=N\N=C\c2cccc([N+](=O)[O-])c2)SC1Cc1cccc(Cl)c1Cl` (stereo not given) gave HePTP inhibitor -1.
CCN(CC)CCCN(Cc1cc2cc3c(cc2[nH]c1=O)OCCO3)C(=O)Nc1ccc(F)cc1 was read as HePTP inhibitor -3, PostGolgi ctrl 1, PostGolgi yeast 35*, tolC growth inh 12, Ecoli WT expand 2 and PLAP activator 0.6.
Screening O=c1cc2c(nn1Cc1c(Cl)cccc1Cl)-c1ccccc1CC2 returned PostGolgi ctrl 32*, PostGolgi yeast 16, Ecoli WT expand -7 and PLAP activator 1.4.
For Cc1cc(C)c(C)c(S(=O)(=O)N2C(=S)NC(=O)C2C(C)C)c1C (stereo not given) the results were PostGolgi ctrl 44*, PostGolgi yeast 8, Ecoli WT expand 11 and PLAP activator 1.1.
`COc1ccc(CCN2C(=O)c3[nH]nc(-c4ccccc4O)c3C2c2cccc(O)c2)cc1OC` (stereo not given) gave HePTP inhibitor 1, PostGolgi ctrl 6, PostGolgi yeast 7, tolC growth inh 50, Ecoli WT expand 11 and PLAP activator 2.9*.
COc1ccc(-c2nc(N)ncc2-c2csc(C)n2)c(O)c1 was read as HePTP inhibitor -1, PostGolgi ctrl 4, PostGolgi yeast -5, tolC growth inh -18, Ecoli WT expand -2 and PLAP activator 1.2.
For CC(C)(C)NC(=O)CN(Cc1cccs1)C(=O)c1csnn1 the results were HePTP inhibitor -1, PostGolgi ctrl 31*, PostGolgi yeast -10, tolC growth inh -16, Ecoli WT expand -4 and PLAP activator 1.
`COc1ccc(O)c(-c2c(-c3ccc(C)cc3)n[nH]c2C)c1` gave HePTP inhibitor -6.
For CCOCCCN(C(=O)Nc1ccc(CC)cc1)C1CCN(C(C)=O)CC1 the results were HePTP inhibitor -11, PostGolgi ctrl 6, PostGolgi yeast 14, tolC growth inh -12, Ecoli WT expand 0 and PLAP activator 1.2.
Screening C=CCN1C(=O)/C(=C/c2ccc(C)cc2)C(=O)NC1=S returned HePTP inhibitor 9.
For COc1ccccc1N1CCN(C2CCN(C(=O)c3cc(OC)c(OC)c(OC)c3)CC2)CC1 the results were HePTP inhibitor -6, PostGolgi ctrl -5, PostGolgi yeast 36*, tolC growth inh 3, Ecoli WT expand 9 and PLAP activator 1.6.
Screening Cc1nn(Cc2cccc(F)c2)c(C)c1NC(=O)c1ccc(COc2ccccc2Cl)cc1 returned PostGolgi ctrl 25, PostGolgi yeast -16, Ecoli WT expand -12 and PLAP activator 2*.
`O=C(Nc1ccccc1)Nc1nnc(SCCOc2ccccc2)s1` gave HePTP inhibitor 0.
For O=C1CCCC2=C1C(c1ccsc1)CC(=O)N2c1nnc(SCc2ccccc2)s1 (stereo not given) the results were PostGolgi ctrl 37*, PostGolgi yeast 4, Ecoli WT expand -10 and PLAP activator 1.3.
`Cc1cc(C)c(S(=O)(=O)N(CC(=O)NCc2cccnc2)C2CCCCC2)c(C)c1` gave HePTP inhibitor 10, PostGolgi ctrl 27, PostGolgi yeast 2, tolC growth inh 27, Ecoli WT expand 8 and PLAP activator 2.3*.
`COc1ccccc1C(c1nnnn1C(C)(C)C)N1CCN(Cc2ccncc2)CC1` (stereo not given) gave HePTP inhibitor -2, PostGolgi ctrl 7, PostGolgi yeast 6, tolC growth inh -8, Ecoli WT expand -5 and PLAP activator 1.3.
Screening Cc1nn(-c2ccccc2)c2[nH]c(=O)c(CNCc3ccc4c(c3)OCO4)cc12 returned HePTP inhibitor -4, PostGolgi ctrl -12, PostGolgi yeast 13, tolC growth inh 93*, Ecoli WT expand 2 and PLAP activator 1.6.
`O=C1C(=O)N(CC2CCCO2)C(c2ccccc2F)/C1=C(/O)c1ccccc1` (stereo not given) gave HePTP inhibitor 6.
Screening O=C(COc1cccc(OC(F)F)c1)Nc1ccc(SC(F)F)cc1 returned HePTP inhibitor -5, PostGolgi ctrl 31*, PostGolgi yeast -12, tolC growth inh 70*, Ecoli WT expand 5 and PLAP activator 0.8.
Screening CC(C)c1ccc2oc(=O)cc(CN3CCN(c4ccc(F)cc4)CC3)c2c1 returned HePTP inhibitor 3, PostGolgi ctrl 33*, PostGolgi yeast 5, tolC growth inh 37, Ecoli WT expand -15 and PLAP activator 1.1.
`O=C(Nc1nc(-c2cc(Cl)ccc2Cl)cs1)C(Cl)Cl` gave HePTP inhibitor 5.
For Cc1ccc(S(=O)(=O)c2cc3c(=O)n4ccccc4nc3n(C)c2=N)cc1 the results were HePTP inhibitor 7, PostGolgi ctrl 32*, PostGolgi yeast 2, tolC growth inh 10, Ecoli WT expand -3 and PLAP activator 1.
CC(C)CCn1c(Cl)nc2c1c(=O)n(C)c(=O)n2C was read as HePTP inhibitor 13, PostGolgi ctrl -5, PostGolgi yeast 1, tolC growth inh 3, Ecoli WT expand 2 and PLAP activator 1.1.
Screening O=C(c1cc2nc(-c3ccco3)cc(C(F)(F)F)n2n1)N1CCN(c2ccc(F)cc2)CC1 returned HePTP inhibitor 8, PostGolgi ctrl 17, PostGolgi yeast 3, tolC growth inh 65*, Ecoli WT expand -10 and PLAP activator 1.4.
Screening CC(C)(C)NC(=O)c1cc2nc(-c3ccccc3)cc(C(F)(F)F)n2n1 returned HePTP inhibitor -6.
Screening COc1ccc(-c2nnc(-c3ccc4c(c3)OCO4)o2)cc1OC returned HePTP inhibitor -13.
`O=C(Nc1nc(-c2cccs2)cs1)c1ccc(Cl)cc1` gave PostGolgi ctrl 8, PostGolgi yeast -5, Ecoli WT expand -12 and PLAP activator 0.9.
For O=C(NCc1ccccc1)c1cc2nc(C3CC3)cc(C(F)(F)F)n2n1 the results were PostGolgi ctrl 10, PostGolgi yeast -13, Ecoli WT expand -12 and PLAP activator 1.
COc1ccc(NC(=O)c2cc3n(n2)C(C(F)(F)F)CC(c2ccc4c(c2)OCO4)N3)cc1OC (stereo not given) was read as HePTP inhibitor 1, PostGolgi ctrl 15, PostGolgi yeast -18, tolC growth inh 43 and Ecoli WT expand -14.

High-throughput results: PubChem BioAssay, several laboratories
